Yeast lifespan up = yeast lifespan extension | inhibition of the nicotinamide effect, % at 10 µM | AID 775 | S. cerevisiae growth with nicotinamide, OD615; deaD strain in restrictive glucose medium | hit rate 0.68% among 130,000;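 active means inhibition above a set limit, placed 3 SD over the median of all compounds, cut at about 26% in these data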;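 further: 0% = nicotinamide-treated wells and 100% = cells grown without nicotinamide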
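Assay system: DeaD-strain S. cerevisiae. Medium: CSMM-D glucose medium, restrictive. Reagent: nicotinamide, 1.5 mM, co-present with compound. Compound: 10 µM single point, 0.25% DMSO. Schedule: culture preincubation 4 h, compound exposure 48 h, both 30 °C. Detection: absorbance at 615 nm.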
SDO1 yeast rescue = compounds rescuing growth of sdo1-depleted yeast, bone marrow failure model | S. cerevisiae sdo1-depleted JHY4D growth rescue, OD600 30 h; active compounds read high; pdr5 snq2 efflux-pump mutant strain | z-score at 10 µM | hit rate 0.21% among 140,000;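 active means z-score above 3 at both the 24 hr and the 30 hr optical density reads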;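 further: z-score against mean and SD of all compound wells on the same plate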
Yeast growth inh = yeast BB579 growth reduction in restrictive medium; S. cerevisiae BB579 growth, OD615, 48 h; inhibition, % at 10 µM; hit rate 0.51% among 140,000;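 active means inhibition above a set limit, 3 SD over the mean compound inhibition, cut at about 44% in these data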
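Detection: OD615 turbidity measurement; Material: Saccharomyces cerevisiae DeaD strain BB579, replicative lifespan model yeast; Timing: 48 h exposure, 30 °C; Doses: single 10 µM dose; Medium: CSMM-D restrictive synthetic medium containing dextrose (glucose); Controls: amphotericin B at 10 µg/mL as positive control.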
HMGR II inh = E. faecalis class II HMG-CoA reductase inhibition; purified E. faecalis HMGR, NADPH absorbance 340 nm kinetic; inhibition, % at 10 µM; hit rate 0.41% among 190,000;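 active means inhibition above a set limit, the median over all tested compounds plus 3 SD, cut at about 9.5% in these data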;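 further: enzyme runs in reverse so mevalonate oxidation gives rising NADPH absorbance; 0% = complete reaction with DMSO and 100% = background rate lacking mevalonate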
sdo1 rescue conf = confirmation of growth rescue in SDO1-depleted yeast, bone marrow failure; S. cerevisiae JHY4D (SDO1-depleted) growth rescue, OD600, 30 h; active compounds read high; efflux-deficient strain, SNQ2 and PDR5 mutated; OD recovery (test concentration not listed); shares compounds with SDO1 yeast rescue; AID 949; hit rate 44% among 440;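 active means yeast growth recovered at 30 hours, either rising with dose fitted slope above 0.001 or with average optical density gain above 0.07, some results past the limit were not filed as active; inactive means growth falling with dose or no effect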;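 further: gain in OD600 from 0 h to 30 h averaged across all seven doses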
An asterisk follows results filed as active; . = no result shown. Sampled rows, rich in hits. Any-hit rate of the full collection: about 1.3%.

SMILES	Yeast lifespan up	SDO1 yeast rescue	Yeast growth inh	HMGR II inh	sdo1 rescue conf
CC(C)(CO)NCC#Cc1ccccc1	.	.	.	-0.2	.
COC(=O)c1c(C(=O)OC)c2cc(C)ccn2c1Cl	-28.5	10.6*	-10.5	-1.6	0.0837*
NC(=O)NCCN1CCN(c2ncc(C(F)(F)F)cc2Cl)CC1	.	.	.	-11.8	.
CC(C)c1nnc(N2C(=O)c3oc4ccccc4c(=O)c3C2c2ccco2)s1 (centres undefined)	.	0.72	-15.7	-1.3	0.0768*
CC(=O)N(Cc1ccccc1)c1nc(-c2ccccc2)cs1	.	.	.	5.1	.
Cc1cccc(N2C(=N)SCC2=O)c1C	2.9	1.1	-18.5	2.4	.
Cc1ccc(C)c2c1cc(C)c1nnc(SCC(=O)N3CCCc4ccccc43)n12	15.1	-0.9	-37.7	2.4	.
COc1ccc2c(c1)O/C(=C\c1sccc1C)C2=O	-5.3	-1.42	-5.1	-1.8	.
CCN1CCN(S(=O)(=O)c2ccc(Oc3ccccc3OC)cc2)CC1	.	.	.	-7.2	.
COc1cccc2c1OCC/C2=N\NC(=O)COc1ccc(C)cc1	0.6	0.93	-28.4	-2.3	0.038
COC(=O)c1c(F)c(F)c(N2CCOCC2)c(F)c1F	-9.1	0.85	-29.0	4.3	.
CCn1nnnc1SCC(=O)c1ccc2c(c1)OCCO2	0.8	10.2*	-32.3	4.0	0.0287
C=CCC1(CC=C)CCCN1C(=O)CC1C(=O)NCCN1Cc1cccc(OC)c1OC (centres undefined)	.	.	.	-5.7	.
O=C(ONC1=NCCCCC1)c1c(F)cccc1F	-5.6	-2.61	13.7	-2.6	.
COc1ccc(CCNC(=O)c2cc(-c3ccc(C)c(C)c3O)n[nH]2)cc1OC	-6.3	2.32	-30.2	-0.8	0.0529
COc1ccccc1OCC(=O)O	-4.3	0.33	-0.2	-1.6	.
COc1cccc2sc(Nc3nnc(-c4ccc(F)cc4)o3)nc12	2.8	-0.08	-26.8	-3.4	.
O=C1C(=C(c2ccccc2)c2ccccc2)Nc2ccccc21	4.8	-1.9	-18.2	1.0	.
CCN(CC)S(=O)(=O)c1ccc(Cc2ncc(C(F)(F)F)cc2Cl)s1	-3.6	12.1*	-16.6	0.7	0.0764*
Cc1ccc(Cn2c(Sc3nccc(C)n3)nc3c2c(=O)[nH]c(=O)n3C)cc1	-7.2	1.61	-47.0	-3.0	0.0943*
CCN(CC)S(=O)(=O)c1cc(C(=O)Nc2cccnc2Cl)ccc1Cl	.	.	.	0.4	.
O=C(CC1S/C(=N/N=C/c2c[nH]c3ccccc23)NC1=O)Nc1ccccc1 (centres undefined)	8.5	3.89*	-28.6	-6.9	0.0847*
CC(C)OC(=O)CSc1nnc(-c2ccccc2)n1N	-2.9	6.7*	-3.4	-12.4	0.0443
CCC(C)[C@@H](NC(=O)OC(C)(C)C)c1nnc(S(=O)(=O)Cc2cccc(C)c2)o1 (some centres undefined)	-3.4	5.64*	-31.4	6.0	0.105*
COc1ccc(C(=O)N2CCCC(C(=O)N3CCCCCC3)C2)cc1 (centres undefined)	-21.3	4.18*	-12.2	-4.9	0.0638
O=[N+]([O-])c1cccc(N/N=C/c2cccc3ccccc23)c1	-1.9	-1.48	-6.3	-5.1	.
COc1ccc(OCC(O)Cn2c(Nc3ccccc3)nc3c2c(=O)n(C)c(=O)n3C)cc1 (centres undefined)	0.1	1.2	-67.0	2.2	0.0518*
O=C(COC(=O)/C=C/c1ccccc1[N+](=O)[O-])Nc1ccc(OC(F)F)cc1	2.6	11.3*	3.4	-4.4	0.067
Cn1c(=O)c2c(ncn2CC(=O)N2CCN(c3cccc(Cl)c3)CC2)n(C)c1=O	-2.2	14.3*	-22.4	1.8	0.0489

Screening results (PubChem BioAssay)
